Measurements from ChEMBL document CHEMBL2413055, “Synthesis of substituted diphenyl sulfones and their structure-activity relationship with the antagonism of 5-НТ6 receptors” (Bioorg Med Chem, 2013).
pIC50, pKi: −log10 of the molar value.

Tests used:
[1] = biological target: T1, 5-hydroxytryptamine receptor 6 (Homo sapiens, UniProt P50406); test: Antagonist activity at 5-HT6 receptor (unknown origin)
Procedure, shortened: (§1)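 Human 5-HT6R in HEK cells under a tetracycline-inducible T-REx promoter, induced with 1 µg/mL tetracycline the day before. Cells in HBSS/5 mM HEPES pH 7.4, 0.05% BSA and IBMX, about 4000 per well. IC50 from 4-parameter fit, in duplicate. Ki by Cheng-Prusoff using 5-HT EC50 measured alongside.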

[2] = biological target: T1, 5-hydroxytryptamine receptor 6; test: Antagonist activity at recombinant human 5-HT6 receptor expressed in HEK293 cells assessed as 5-HT-induced intracellular cAMP production after 30 mins; type: functional, cell-based; procedure, shortened: as §1
[3] = biological target: T1, 5-hydroxytryptamine receptor 6; test: Displacement of [3H]-lysergic acid diethylamide from human 5-HT6 receptor expressed in HEK293 cell membranes after 3.5 hrs
[4] = biological target: T1, 5-hydroxytryptamine receptor 6; test: Partial agonist activity at recombinant human 5-HT6 receptor expressed in HEK293 cells assessed as induction of intracellular cAMP production after 30 mins; type: functional, cell-based

T1 sequence (P50406 whole entry): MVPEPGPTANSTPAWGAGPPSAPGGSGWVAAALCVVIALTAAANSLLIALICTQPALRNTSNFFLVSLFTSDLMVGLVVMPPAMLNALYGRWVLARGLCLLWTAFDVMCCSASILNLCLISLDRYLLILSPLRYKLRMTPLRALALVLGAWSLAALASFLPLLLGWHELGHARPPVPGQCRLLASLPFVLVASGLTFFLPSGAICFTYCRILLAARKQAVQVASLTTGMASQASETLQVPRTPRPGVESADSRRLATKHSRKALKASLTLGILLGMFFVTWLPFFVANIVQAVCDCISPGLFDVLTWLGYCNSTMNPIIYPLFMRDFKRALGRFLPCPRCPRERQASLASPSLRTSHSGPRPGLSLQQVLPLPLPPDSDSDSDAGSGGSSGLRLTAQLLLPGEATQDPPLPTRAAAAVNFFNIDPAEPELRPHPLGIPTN

CCNc1cc(N2CCNCC2)ccc1S(=O)(=O)c1ccccc1
pIC50 [1]: 8.57

COc1ccccc1S(=O)(=O)c1ccccc1
pKi [2]: 6.06

Nc1cc(N2CCNCC2)ccc1S(=O)(=O)c1ccccc1
pKi [2]: 8.78

CNc1ccccc1S(=O)(=O)c1ccccc1
pKi [2]: 7.61

Nc1ccc(S(=O)(=O)c2ccc(N)c(N)c2)cc1
pKi [2]: 6.25

O=S(=O)(c1ccccc1)c1ccc(N2CCNCC2)cc1
pKi [2]: 7.97

CN(C)c1ccccc1S(=O)(=O)c1ccccc1
pKi [2]: 5.69

CNc1cc(-c2ccccc2)ccc1S(=O)(=O)c1ccccc1
pKi [2]: 6.82

Nc1ccc(S(=O)(=O)c2ccc(N)cc2)cc1 [DAPSONE]
pKi [2]: 6.74

O=S(=O)(c1ccccc1)c1ccccc1 [(PHENYLSULFONYL)BENZENE]
pKi [2]: 5.80

Nc1ccccc1S(=O)(=O)c1ccccc1
pKi [2]: 6.31

CNc1cc(-c2cccnc2)ccc1S(=O)(=O)c1ccccc1
pKi [2]: 7.32

Cc1cc(N2CCNCC2)c2c(c1)N(S(=O)(=O)c1ccccc1Cl)CCO2
pKi [3]: 9.70

CC(=O)Nc1cc(N2CCNCC2)ccc1S(=O)(=O)c1ccccc1
pKi [2]: 8.08

CN(C)c1cc(N2CCNCC2)ccc1S(=O)(=O)c1ccccc1
pKi [2]: 7.52
Activity [4]: 17%
